This note sets out measurements from ChEMBL document CHEMBL3243987 (J Med Chem, 1979).

The structures appear in SMILES notation. ≈ marks a conversion by molar mass, not a printed value.

The target in one experiment is Dihydrofolate reductase (Lactobacillus casei, UniProt P00381). As to the kind of experiment: Inhibition of Lactobacillus casei ATCC 7469 dihydrofolate reductase. Also noted: species or system Lacticaseibacillus casei.
The subject of a further experiment is CCRF-CEM. As to the kind of experiment: Antitumor activity against human CCRF-CEM assessed as growth inhibition. The following applies: read-out: ID50 (the source's name). The format is functional.
In another experiment the test system is Lacticaseibacillus casei. The experiment is described as follows: Antimicrobial activity against folate-dependent Lactobacillus casei ATCC 7469 assessed as growth inhibition. The format is functional, organism-based.
In experiment [1] the test system is L1210. As to the kind of experiment: Antitumor activity against mouse L1210 cells allografted in BDF/1 hybrid mouse assessed as increase in life span at 400 mg/kg, ip first dose treated 24 hrs after tumor implantation and on day 4 and 7. The format is functional. The following applies: route intraperitoneal. In a few lines:
(§1)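 Male BDF/1 hybrid mice were inoculated ip with 10⁵ L-1210 leukemia cells and then given three doses (mg/kg × 3). The read-out was percent increase in life span (% ILS) compared with untreated control animals, reported at the optimal dose.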

Another experiment addresses T1, Thymidylate synthase (Lactobacillus casei, UniProt P00469).
T1 sequence (P00469 whole entry): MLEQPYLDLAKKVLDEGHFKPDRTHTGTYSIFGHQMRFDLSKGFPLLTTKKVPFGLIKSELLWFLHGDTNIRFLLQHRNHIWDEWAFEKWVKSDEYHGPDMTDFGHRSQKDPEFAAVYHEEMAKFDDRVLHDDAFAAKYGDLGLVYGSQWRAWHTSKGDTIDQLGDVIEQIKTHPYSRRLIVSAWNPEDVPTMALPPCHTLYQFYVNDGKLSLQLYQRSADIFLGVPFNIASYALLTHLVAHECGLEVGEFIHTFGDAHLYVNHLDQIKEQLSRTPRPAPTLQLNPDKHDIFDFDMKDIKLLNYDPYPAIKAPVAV
The experiment is described as follows: Inhibition of Lactobacillus casei ATCC 7469 thymidylate synthase. Also noted: species or system Lacticaseibacillus casei.

The test system of experiment [2] is L1210. The experiment is described as follows: Antitumor activity against mouse L1210 cells allografted in BDF/1 hybrid mouse assessed as increase in life span at 200 mg/kg, ip first dose treated 24 hrs after tumor implantation and on day 4 and 7. It counts as functional. The following applies: route intraperitoneal. The method in brief: as §1
Experiment [3] relates to L1210. The experiment is described as follows: Antitumor activity against mouse L1210 cells allografted in BDF/1 hybrid mouse assessed as increase in life span at 50 to 200 mg/kg, ip first dose treated 24 hrs after tumor implantation and on day 4 and 7. The following applies: dose mg/kg 50-200; route intraperitoneal. The format is functional. In a few lines: as §1
Experiment [4] deals with L1210. As to the kind of experiment: Antitumor activity against mouse L1210 cells allografted in BDF/1 hybrid mouse assessed as increase in life span at 30 mg/kg, ip first dose treated 24 hrs after tumor implantation and on day 4 and 7. It counts as functional. The following applies: route intraperitoneal. The method in brief: as §1

One may read the ILS as how much longer treated animals lived than controls.

Dihydrofolate reductase, sequence (P00381 whole entry): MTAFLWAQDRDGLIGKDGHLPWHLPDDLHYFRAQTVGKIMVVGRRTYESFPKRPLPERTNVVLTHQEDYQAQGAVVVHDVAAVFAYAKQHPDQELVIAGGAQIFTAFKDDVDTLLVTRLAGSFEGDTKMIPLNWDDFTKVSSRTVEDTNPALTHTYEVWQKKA

For the compound `COC(=O)C[C@H](NC(=O)Nc1ccc(N(C)Cc2cnc3nc(N)nc(N)c3n2)cc1)C(=O)OC`, the figures for the IC50 at Dihydrofolate reductase, in the experiment on CCRF-CEM and in the experiment with Lacticaseibacillus casei were 600 nM, 3.9 µg/mL (≈ 8.07 µM) and 0.006 µg/mL (≈ 0.0124 µM), respectively.

`COC(=O)CC[C@H](NC(=O)Nc1ccc(N(C)Cc2cnc3nc(N)nc(N)c3n2)cc1)C(=O)OC`: the IC50 against Dihydrofolate reductase is 300 nM; with CCRF-CEM, 3.5 µg/mL (≈ 7.03 µM); in the experiment with Lacticaseibacillus casei, 0.006 µg/mL (≈ 0.0121 µM).

Consider `CN(Cc1cnc2nc(N)nc(N)c2n1)c1ccc(NC(=O)NC(CC(=O)O)C(=O)O)cc1` (racemic), for which the IC50 at Dihydrofolate reductase is 50 nM; with CCRF-CEM it was 3.2 µg/mL (≈ 7.03 µM); against Thymidylate synthase, 190000 nM; in the experiment on Lacticaseibacillus casei, 0.15 µg/mL (≈ 0.329 µM). In the experiment with L1210 [1], the ILS at 400 mg/kg was 22%.

As for `CN(Cc1cnc2nc(N)nc(N)c2n1)c1ccc(NC(=O)NC(CCC(=O)O)C(=O)O)cc1` (racemic), the ILS at 200 mg/kg in the experiment with L1210 [2] is 55%. The IC50 at Dihydrofolate reductase came out at 80 nM; in the experiment with CCRF-CEM it was 0.4 µg/mL (≈ 0.852 µM); at Thymidylate synthase it was 250000 nM; with Lacticaseibacillus casei, 0.008 µg/mL (≈ 0.017 µM).

Turning to `COC(=O)CCC1NC(=O)N(c2ccc(N(C)Cc3cnc4nc(N)nc(N)c4n3)cc2)C1=O` (racemic), the figures for the IC50 against Dihydrofolate reductase, with CCRF-CEM and in the experiment on Lacticaseibacillus casei were 4000 nM, 6.7 µg/mL (≈ 14.4 µM) and 0.104 µg/mL (≈ 0.223 µM), respectively. The ILS with L1210 [3] was found to be 0%.

Turning to `CN(Cc1cnc2nc(N)nc(N)c2n1)c1ccc(C(=O)N[C@@H](CCC(=O)O)C(=O)O)cc1` [METHOTREXATE], the IC50 in the experiment with CCRF-CEM was 0.02 µg/mL (≈ 0.044 µM). For the same compound, the increase in lifespan (ILS) at 30 mg/kg in the experiment with L1210 [4] stood at 88%.
